In the library only some 1.9% were active in any assay of this set; here they are far more common.
PHOSPHO1 inh – inhibitors of human PHOSPHO1 phosphatase | Q8TCT1 | recombinant PHOSPHO1, absorbance phosphatase assay | inhibition, % at 13.3 µM | 290,000 tested, 1.1% active | AID 1565; in the data active means inhibition above about 60%
Target sequence (Q8TCT1 whole entry, looked up): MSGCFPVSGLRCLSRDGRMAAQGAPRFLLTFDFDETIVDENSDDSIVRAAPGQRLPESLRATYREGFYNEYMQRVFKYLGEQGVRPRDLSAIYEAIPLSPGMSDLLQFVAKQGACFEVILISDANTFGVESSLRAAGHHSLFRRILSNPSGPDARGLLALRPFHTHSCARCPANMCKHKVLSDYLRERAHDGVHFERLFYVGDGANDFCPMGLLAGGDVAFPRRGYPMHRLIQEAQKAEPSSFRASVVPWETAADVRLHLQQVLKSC
proCasp3 act – activators of human procaspase-3; P42574; recombinant procaspase-3 D3A, Ac-DEVD-pNA absorbance 405 nm; activation, % at 8.5 µM; 330,000 tested, 0.11% active; AID 463141;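 active means activation above the mean of all tested compounds plus 3 SD, cut at about 21% in these data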
Target sequence (P42574 whole entry D9A/D28A/D175A): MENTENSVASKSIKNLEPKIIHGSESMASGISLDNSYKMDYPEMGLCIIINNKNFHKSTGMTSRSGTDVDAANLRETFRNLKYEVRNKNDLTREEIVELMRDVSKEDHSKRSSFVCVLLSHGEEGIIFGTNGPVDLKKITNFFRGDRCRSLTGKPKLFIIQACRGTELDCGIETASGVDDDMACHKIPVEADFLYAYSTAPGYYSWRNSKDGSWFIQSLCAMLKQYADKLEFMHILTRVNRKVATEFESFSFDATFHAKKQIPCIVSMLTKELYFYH
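System: Procaspase-3 D3A mutant. Medium: Zinc-free 300 mM NaCl, 50 mM HEPES, 0.01% Triton X-100. Schedule: 1 h preincubation plus 2 h reaction at 25 °C. Measured by: 405 nm absorbance of p-nitroaniline, reads at 0 and 120 min. Read-out: percent activation relative to control range.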
proCasp7 act – counter-screen for procaspase-3 activators: activators of human procaspase-7. activation, % at 8.5 µM. recombinant procaspase-7, Ac-DEVD-pNA absorbance 405 nm; D23A/D198A/D206A triple mutant, cannot self-cleave; scale: DMSO 0, 5 µM enzyme 100. P55210. 330,000 tested, 0.093% active;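 active means percent activation above the screen-wide mean plus 3 SD, cut at about 25% in these data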
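System: Procaspase-7 triple mutant (PC-7 D3A); measure: % activation from two-timepoint absorbance difference, scaled to controls; times: 1 h compound preincubation, 2 h substrate cleavage, 25 °C; also added: Ac-DEVD-pNA substrate, 400 µM as added; measured by: Epi-absorbance of released pNA at 405 nm, two timepoints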
UBC13 polyUb – human UBC13 polyubiquitination inhibition; inhibition, % at 20 µM; 330,000 tested, 0.47% active; P61088; UBC13 polyubiquitin chain formation, TR-FRET; in the data active means inhibition above about 45%, passing the limit was not always enough; inconclusive means no clear call, values can overlap the other calls
Target sequence (P61088 whole entry, looked up): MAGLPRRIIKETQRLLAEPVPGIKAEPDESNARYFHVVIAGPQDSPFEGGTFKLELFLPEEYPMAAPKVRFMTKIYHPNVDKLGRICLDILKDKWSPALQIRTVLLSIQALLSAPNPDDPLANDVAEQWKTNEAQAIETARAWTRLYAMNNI
IDE cell inh – inhibitors of human insulin-degrading enzyme in cells; P14735; HEK cells, FAbetaB cleavage, fluorescence polarization; inhibition, % at 5.59 µM; 320,000 tested, 0.41% active;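 active means percent inhibition above the average of all tested compounds plus 3 SD, set per screening campaign, cut at about 16% in these data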;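 further: IDE supplied by intact live HEK cells; FP after avidin binding of uncleaved biotin substrate so inhibition keeps polarization high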
IDE act – boosts human insulin-degrading enzyme activity in HEK cells | 340,000 tested, 0.073% active | FAbeta-B cleavage, fluorescence polarization; 0% vehicle, 100% cell-free pure enzyme wells | activation, % at 5.96 µM;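 active means activation above the mean of all tested compounds plus 3 SD, set per screening campaign, cut at about 17% in these data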
Casp3 UBC13 ctr – inhibits human caspase-3 in UBC13 counter-screen; shares compounds with UBC13 polyUb; Recombinant caspase-3, Caspase-Glo 3/7 luminescence, 60 min; inhibition, % at 20 µM; 1,400 tested, 4% active; AID 488856;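 active means mean inhibition across replicates above about 26%, limit read from the data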
UBC13 conf – confirmation of human UBC13 polyubiquitin inhibitors; shares compounds with UBC13 polyUb; UBC13 polyubiquitination, TR-FRET, biochemical; inhibition, % at 10 µM; 1,400 tested, 68% active; in the data active means inhibition above about 45%; inconclusive means no clear call, values can overlap the other calls
Each line names hits and unclear results; the compound was inactive in the other large screens (follow-up assays come after a bar, where shown).

CCN1CCN(CCNC(=O)c2ccc3c(c2)N(Cc2ccc(F)cc2)C(=O)/C(=C/c2ccccc2)S3)CC1	UBC13 polyUb 65 | Casp3 UBC13 ctr inactive | UBC13 conf 92
CCCCCc1cc(=O)oc2c(C(CCN3CCCCC3)c3cc(OC)c(OC)c(OC)c3)c(OC)cc(OC)c12 (stereo unspecified)	UBC13 polyUb 81 | Casp3 UBC13 ctr inactive | UBC13 conf 46
CC(=O)Nc1ccc(S(=O)(=O)N2CCC(N3CCCCC3)CC2)cc1	none
C#CCOCCOCCOCCNc1nc(N2CCN(C(=O)CCCCCCCCCCNC(=O)[C@H](CCCCN)n3cc(CCCC(=O)O)nn3)CC2)nc(N2CCN(C(=O)CCCCCCCCCCNC(=O)[C@H](CCCCN)n3cc(CCCC(=O)O)nn3)CC2)n1	UBC13 polyUb 45 (no result: PHOSPHO1 inh) | Casp3 UBC13 ctr inactive | UBC13 conf inactive
Cc1ccc(-c2nn(-c3ccccc3)cc2CSC(=N)N)cc1	UBC13 polyUb 45 | Casp3 UBC13 ctr inactive | UBC13 conf 48
NC(=O)c1nsc(C(=O)N(c2cccc(F)c2)C(C(=O)NC2CCCC2)c2ccco2)c1N (stereo unspecified)	UBC13 polyUb 53.0 | Casp3 UBC13 ctr inactive | UBC13 conf inactive
CC[C@@H]1C/C=C\Cc2ccccc2[C@@H](C(=O)C[C@H](O)CC(C)=O)OC1=O	none (no result: PHOSPHO1 inh)
COc1ccc(CN2CCC(C(=O)Nc3ccc(Oc4ccccc4)nc3)CC2)cc1F	none
O=C(COC(=O)CCC1CCCC1)Nc1ccc(F)cc1	none (no result: PHOSPHO1 inh)
CCCCCCOc1ccc(/C(C)=N/NC2=NCCN2)cc1	UBC13 polyUb 60 (no result: PHOSPHO1 inh) | Casp3 UBC13 ctr inactive | UBC13 conf 85
C#CCOCCOCCOCCNc1nc(N2CCN(C(=O)CCCCCCCCCCNC(=O)[C@H](CCCCN)n3cc(C)nn3)CC2)nc(N2CCN(C(=O)CCCCCCCCCCNC(=O)[C@@H]([C@H](C)CC)n3cc(CCCCCN)nn3)CC2)n1	UBC13 polyUb 126, IDE act 39 (no result: PHOSPHO1 inh) | Casp3 UBC13 ctr inactive | UBC13 conf 128
Cc1noc(/C=C/c2cccs2)c1S(=O)(=O)N1CCC(C(=O)NCCCN2CCC(C)CC2)CC1	UBC13 polyUb 49 | Casp3 UBC13 ctr inactive | UBC13 conf inactive
CSc1ccc(CCNC(=O)C2CCCN(c3ncnc4c3nc3n4CCCCC3)C2)cc1 (stereo unspecified)	none
CC(C)(C)c1ccc(C(=O)N/N=C/c2ccccn2)cc1	UBC13 polyUb 65 | Casp3 UBC13 ctr inactive | UBC13 conf 87
CC1CCCC(NC(=O)COC(=O)c2n[nH]c3ccccc23)C1C (stereo unspecified)	none (no result: PHOSPHO1 inh)
COc1ccc(N2CCN(C3CCCN(C(=O)CN4CCOC4=O)C3)CC2)cc1 (stereo unspecified)	none
Cc1ccc(O)c(CNCCNCc2cc(C)ccc2O)c1	UBC13 polyUb 50 (no result: PHOSPHO1 inh) | Casp3 UBC13 ctr inactive | UBC13 conf 52
COc1ccccc1NC(=S)N1CC(C)(C)C1=O	none
COc1ccc(Cl)cc1NC(=O)CN1CCC(n2nnc3cc(C)ccc32)CC1	UBC13 polyUb 46 | Casp3 UBC13 ctr inactive | UBC13 conf 51
COc1cccc(N2CCN(S(=O)(=O)c3ccc4c(c3)N(C(C)=O)CCO4)CC2)c1	none
CCOC(=O)c1c(-c2ccccc2)oc2ccc(OCC(O)CN(C)C)cc12 (stereo unspecified)	UBC13 polyUb 47 | Casp3 UBC13 ctr inactive | UBC13 conf 52
CN(CCNC(=O)C1CCN(c2ncnc3c2nc2n3CCCCC2)CC1)Cc1ccccc1	UBC13 polyUb 91 | Casp3 UBC13 ctr inactive | UBC13 conf 106
OC1CCN(c2cc(-c3ccccc3)nc3cc(-c4ccc(F)cc4)nn23)CC1	none
CCOc1ccccc1N1CCN(C(=O)c2ccccc2OCc2c(C)noc2C)CC1	none (no result: PHOSPHO1 inh)
O=S1(=O)CC(O)C(N=Nc2c(O)n(Cc3ccccc3)c3ccccc23)C1 (stereo unspecified)	UBC13 polyUb 56 | Casp3 UBC13 ctr inactive | UBC13 conf inactive
CCN(CCNC(=O)C1CCCN(c2ncnc3c2nc2n3CCCCC2)C1)Cc1ccccc1 (stereo unspecified)	none
CC1CCCCN1C(=O)c1ccc(C(=O)c2ccccc2)cc1 (stereo unspecified)	none (no result: PHOSPHO1 inh)
Cc1ccc(C)c(N(C(=O)c2csnn2)C(C(=O)NC2CCCC2)c2cccnc2)c1 (stereo unspecified)	none
Cc1ccc2nc(N(CCCN(C)C)C(=O)c3ccc(S(=O)(=O)N(C)C)cc3)sc2c1	none
Cc1cc[n+](CC(=O)c2ccc3c(c2)OCCO3)cc1	none
CC1=CC(C)(C)n2c(O)c(N=NC(N)=S)c3cc(C)cc1c32	UBC13 polyUb 57 | Casp3 UBC13 ctr inactive | UBC13 conf 52
C#CCOCCOCCOCCNc1nc(N2CCN(C(=O)[C@H](Cc3ccc(O)cc3)n3cc([C@@H](N)C(C)CC)nn3)CC2)nc(N2CCN(C(=O)[C@H](Cc3cc4ccccc4[nH]3)n3cc([C@@H](N)CC(C)C)nn3)CC2)n1 (stereo partly specified)	UBC13 polyUb 76 (no result: IDE act) | Casp3 UBC13 ctr inactive | UBC13 conf 56
CC(=O)Nc1sc2c(c1-c1nc3ccccc3s1)CCN(C(C)C)C2	UBC13 polyUb 60 | Casp3 UBC13 ctr inactive | UBC13 conf inactive
Cc1coc2cc3oc(=O)c(CCC(=O)NCCN4CCOCC4)c(C)c3cc12	none

High-throughput results from PubChem.
